Assay results gathered from unrelated publications.
Each line is one published result; the experiments were not run side by side.

Structure (SMILES) | tested on | assay | conditions | quantity | result
Cc1cccc2c(C(c3ccc(/C=C/C(=O)O)s3)c3c[nH]c4c(C)cccc34)c[nH]c12 | KG-1 | cell growth or viability | 5 µM, 48 h | inhibition | 1%
CC(=O)NCN1N=C(C)C(=NNn2c(-c3ccccc3)nc3ccccc3c2=O)C1=O | Staphylococcus | microbial growth, broth dilution | 24 h | MIC | 120 µM
O=C(O)C(c1c[nH]c2ccccc12)c1c[nH]c2ccccc12 | KG-1 | cell growth or viability | 20 µM, 48 h | inhibition | 23%
O=c1[nH]cc(F)c(=O)[nH]1 | NRK-52E | cell growth or viability, MTT | 24 h | IC50 | 46.7 µM
C[C@@H]1[C@H](O)[C@@H](C)/C=C/C=C/C=C/C=C/C=C/C=C/C=C/[C@H](O[C@@H]2O[C@H](C)[C@@H](O)[C@H](N)[C@@H]2O)C[C@@H]2O[C@](O)(C[C@@H](O)C[C@@H](O)[C@H](O)CC[C@@H](O)C[C@@H](O)CC(=O)O[C@H]1C)C[C@H](O)[C@H]2C(=O)O | Leishmania panamensis | parasite growth | 24 h, promastigote | IC50 | 0.1 µM
O=C1NN=C(N=Cc2ccccc2O)C1=NNn1c(-c2ccccc2)nc2ccccc2c1=O | Staphylococcus | microbial growth, broth dilution | 24 h | MIC | 111 µM
Clc1ccccc1C(c1ccccc1)(c1ccccc1)n1ccnc1 | Aspergillus flavus | microbial growth, disc diffusion | 20000 µg/mL | inhibition zone | 24 mm
OC(CN1CCOCC1)(Cn1cncn1)c1ccc(F)cc1F (stereo not shown) | Aspergillus flavus | microbial growth, broth dilution | 48 h | MIC | 7.8 µg/mL
COc1ccc(-c2ccc(-c3ccc(C(=N)N)nc3)s2)cc1 | Malme-3M | cell growth or viability, SRB |  | GI50 | 1.84 µM
COc1ccc(-c2c(-c3ccc(C#N)c(F)c3)nc(N3CCC(N)CC3)n(C)c2=O)cc1F | MOLM-13 | cell growth or viability, resazurin | 96 h | EC50 | 0.00096 µM
